The full list was thinned out, with hits kept by preference.
A1 apoptosis 2 – A1 inhibition read as caspase activation | MEF A1-2A-BIM cells, caspase-Glo luminescence, 3 h; percent of clofoctol response, DMSO zero | caspase activation, % (no concentration beside the values) | 24,000 tested, under 10 active | AID 2465; in the data active = caspase activation above about 5.9%
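system = A1-2A-BIM-expressing MEF cells | quantity = 2500 MEF cells/well | dosing = 50 nL compound per well, pinned | schedule = overnight cell settling, then 3 h compound exposure, 37 °C | signal = luminescence from DEVD-luciferin Caspase-Glo reagent, 1:1 in 50 mM HEPES, 1 h RT | read-out = Caspase-3/7 activation, seen as rise in luminescence signal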
INS-1E rescue – INS-1E beta cell protection from cytokine death; INS-1E cytokine-induced death, ATP luminescence, 48 h; normalised: neutral wells 0, positive control 100; protection from cytokine-induced ATP loss, % at 10 µM; actives 0.1% (n = 20,000);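 active = mean replicate protection from cytokine-induced ATP loss at least 50% and at least 75% of replicates each reaching 50%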
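Assay system: INS-1E rat cells / Quantity: 8000 cells per well / Medium: RPMI without phenol red, 5% FBS / Probe or stimulus: three-cytokine cocktail (IFN-γ, TNF-α, IL-1β) / Dosing: one compound concentration, pin transfer / Timing: 48 h co-treatment, 10 min post-lysis read / Technique: CellTiter-Glo luminescence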
T cruzi HTS – intracellular Trypanosoma cruzi inhibition | AID 651903 | actives 4.9% (n = 22,000) | intracellular Trypanosoma cruzi in host cells, plate reader | activity score (inhibition), % at 5.01 µM; in the data active = activity score above about 55%;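 also: parasites and compound incubated about four days before reading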
Each line names hits and unclear results; the compound was inactive in the other large screens.

Cc1noc(C)c1S(=O)(=O)Nc1ccc2c(c1)CC(=O)N([C@@H](C)CO)C[C@H](C)[C@@H](CN(C)Cc1ccc(C(F)(F)F)cc1)O2	T cruzi HTS 61 (no result: A1 apoptosis 2)
C[C@@H]1CN([C@@H](C)CO)C(=O)Cc2cc(NC(=O)Nc3ccc4c(c3)OCO4)ccc2O[C@@H]1CN(C)Cc1ccc(-c2ccccc2)cc1	T cruzi HTS 64
C[C@H]1CN([C@@H](C)CO)C(=O)Cc2cc(NC(=O)c3ccncc3)ccc2O[C@@H]1CN(C)Cc1ccc(C(=O)Nc2ccccc2N)cc1	none
C[C@@H]1CCCCO[C@@H](CN(C)Cc2ccccc2)[C@@H](C)CN([C@@H](C)CO)C(=O)c2cc(NS(=O)(=O)c3cccs3)ccc2O1	none (no result: INS-1E rescue, T cruzi HTS)
C[C@H](CO)N1C[C@H](C)[C@@H](CN(C)C(=O)NC2CCCCC2)OCCCC[C@H](C)Oc2ccc(NS(=O)(=O)c3ccc(F)cc3)cc2C1=O	none (no result: INS-1E rescue, T cruzi HTS)
C[C@H]1CN([C@@H](C)CO)C(=O)c2cc(NC(=O)Nc3ccc(F)cc3)ccc2O[C@H]1CN(C)Cc1ccc(C(=O)Nc2ccccc2N)cc1	none
C[C@@H]1CN([C@H](C)CO)C(=O)Cc2cc(NS(=O)(=O)c3ccccc3)ccc2O[C@@H]1CN(C)Cc1ccc(C(F)(F)F)cc1	T cruzi HTS 59
C[C@H](CO)N1C[C@H](C)[C@H](CN(C)Cc2ccc(C(=O)Nc3ccccc3N)cc2)Oc2c(NC(=O)Nc3ccc(F)cc3)cccc2C1=O	none
C[C@@H]1CN([C@@H](C)CO)C(=O)Cc2cc(NC(=O)C3CCCCC3)ccc2O[C@@H]1CN(C)C(=O)Nc1ccccc1	none (no result: A1 apoptosis 2)
C[C@H]1CN([C@@H](C)CO)C(=O)Cc2cc(NS(=O)(=O)c3ccc(F)cc3)ccc2O[C@H]1CN(C)Cc1ccc(C(=O)Nc2ccccc2N)cc1	T cruzi HTS 71 (no result: A1 apoptosis 2)
C[C@@H]1CN([C@H](C)CO)C(=O)Cc2cc(NS(=O)(=O)c3ccc(Cl)cc3)ccc2O[C@H]1CN(C)Cc1ccc(C(F)(F)F)cc1	T cruzi HTS 64
C[C@@H]1CN([C@@H](C)CO)C(=O)Cc2cc(NS(=O)(=O)c3ccccc3)ccc2O[C@@H]1CN(C)Cc1ccc(C(F)(F)F)cc1	none
Cc1cccc(CN(C)C[C@@H]2Oc3ncc(-c4cc5ccccc5o4)cc3C(=O)N([C@H](C)CO)C[C@@H]2C)c1	T cruzi HTS 70 (no result: INS-1E rescue)
C[C@H](CO)N1C[C@H](C)[C@H](CN(C)S(C)(=O)=O)Oc2ncc(C#Cc3ccc(F)cc3)cc2C1=O	none (no result: A1 apoptosis 2, INS-1E rescue)
C[C@H]1CN([C@@H](C)CO)C(=O)Cc2cc(NC(=O)Cc3cn(C)c4ccccc34)ccc2O[C@H]1CN(C)Cc1ccc(Oc2ccccc2)cc1	T cruzi HTS 59
COc1ccc(S(=O)(=O)N(C)C[C@H]2OCCCC[C@@H](C)Oc3ccc(NS(=O)(=O)c4c(C)noc4C)cc3C(=O)N([C@@H](C)CO)C[C@@H]2C)cc1	none (no result: INS-1E rescue, T cruzi HTS)
C[C@H]1CN([C@@H](C)CO)C(=O)Cc2cc(NS(=O)(=O)c3cccs3)ccc2O[C@@H]1CN(C)S(C)(=O)=O	none (no result: A1 apoptosis 2)
C[C@@H]1CN([C@@H](C)CO)C(=O)c2cccc(NC(=O)Nc3ccc(F)cc3)c2O[C@H]1CN(C)Cc1ccc(C(=O)Nc2ccccc2N)cc1	T cruzi HTS 73 (no result: A1 apoptosis 2)
Cc1noc(C)c1NC(=O)N(C)C[C@H]1OCCCC[C@@H](C)Oc2ccc(NC(=O)CCC(F)(F)F)cc2C(=O)N([C@@H](C)CO)C[C@H]1C	none (no result: INS-1E rescue, T cruzi HTS)
C[C@@H]1CN([C@H](C)CO)C(=O)Cc2cc(NS(=O)(=O)c3ccc(F)cc3)ccc2O[C@@H]1CN(C)S(=O)(=O)c1ccc(Cl)cc1	T cruzi HTS 58 (no result: A1 apoptosis 2)
C[C@@H]1CN([C@@H](C)CO)C(=O)Cc2cc(NS(=O)(=O)c3ccccc3)ccc2O[C@@H]1CN(C)Cc1ccc(-c2ccccc2)cc1	T cruzi HTS 58 (no result: A1 apoptosis 2)
C[C@H](CO)N1C[C@H](C)[C@H](CN(C)S(=O)(=O)c2cccs2)Oc2ncc(-c3cc4ccccc4o3)cc2C1=O	T cruzi HTS 67 (no result: INS-1E rescue)
C[C@@H]1CCCCO[C@H](CN(C)Cc2ccc(C(=O)O)cc2)[C@H](C)CN([C@H](C)CO)C(=O)c2cc(NC(=O)C3CCCCC3)ccc2O1	none (no result: INS-1E rescue, T cruzi HTS)
Cc1ccc(S(=O)(=O)Nc2cccc3c2O[C@H](CN(C)Cc2ccc(C(=O)Nc4ccccc4N)cc2)[C@@H](C)CN([C@H](C)CO)C3=O)cc1	none (no result: INS-1E rescue, T cruzi HTS)
COc1ccc(NC(=O)Nc2ccc3c(c2)CC(=O)N([C@H](C)CO)C[C@H](C)[C@H](CN(C)Cc2ccc(Cl)c(Cl)c2)O3)cc1	none
C[C@H](CO)N1C[C@H](C)[C@H](CN(C)Cc2ccc(C(=O)O)cc2)Oc2c(NC(=O)c3ccc(-c4nccs4)cc3)cccc2C1=O	none
Cc1noc(C)c1S(=O)(=O)Nc1ccc2c(c1)C(=O)N([C@H](C)CO)C[C@H](C)[C@H](CN(C)Cc1ccc(Cl)c(Cl)c1)O2	T cruzi HTS inconclusive
COc1ccc(CN(C)C[C@H]2Oc3c(NC(=O)Nc4c(C)noc4C)cccc3C(=O)N([C@@H](C)CO)C[C@@H]2C)cc1	none
Cc1ccc(S(=O)(=O)Nc2ccc3c(c2)C(=O)N([C@H](C)CO)C[C@@H](C)[C@@H](CN(C)Cc2ccc(C(=O)O)cc2)O3)cc1	none
C[C@H]1CN([C@@H](C)CO)C(=O)Cc2cc(NC(=O)Nc3ccccc3)ccc2O[C@H]1CN(C)Cc1ccc(Cl)c(Cl)c1	none
C[C@H](CO)N1C[C@H](C)[C@H](CN(C)Cc2ccc(C(=O)Nc3ccccc3N)cc2)Oc2ccc(NC(=O)Nc3ccc4c(c3)OCO4)cc2CC1=O	T cruzi HTS 67 (no result: A1 apoptosis 2)
CNC[C@@H]1Oc2ccc(NC(=O)Nc3ccc(F)cc3)cc2CC(=O)N([C@@H](C)CO)C[C@@H]1C	none (no result: A1 apoptosis 2)
C[C@@H]1CN([C@H](C)CO)C(=O)c2cc(N(C)C)ccc2O[C@@H]1CN(C)Cc1ccc2c(c1)OCO2	none
C[C@@H]1CN([C@@H](C)CO)C(=O)c2cc(NS(=O)(=O)c3ccc(F)cc3)ccc2O[C@H]1CN(C)Cc1ccc(C(=O)Nc2ccccc2N)cc1	T cruzi HTS 57
C[C@H](CO)N1C[C@H](C)[C@H](CN(C)Cc2ccc(-c3ccccc3)cc2)Oc2c(NC(=O)c3nc4ccccc4s3)cccc2C1=O	T cruzi HTS 60 (no result: A1 apoptosis 2)
COc1ccc(S(=O)(=O)N(C)C[C@H]2OCCCC[C@H](C)Oc3ccc(NC(=O)Nc4ccc(C(F)(F)F)cc4)cc3C(=O)N([C@@H](C)CO)C[C@H]2C)cc1	none (no result: INS-1E rescue, T cruzi HTS)
Cc1ccc(S(=O)(=O)Nc2ccc3c(c2)CC(=O)N([C@H](C)CO)C[C@H](C)[C@H](CN(C)Cc2ccc(-c4ccccc4)cc2)O3)cc1	none (no result: A1 apoptosis 2)
C[C@H](CO)N1C[C@H](C)[C@H](CN(C)C(=O)Nc2ccc3c(c2)OCO3)OCCCC[C@H](C)Oc2ccc(NC(=O)Nc3ccc(C(F)(F)F)cc3)cc2C1=O	none (no result: INS-1E rescue, T cruzi HTS)
Cc1ccc(S(=O)(=O)Nc2ccc3c(c2)CC(=O)N([C@H](C)CO)C[C@H](C)[C@@H](CN(C)Cc2ccc(-c4ccccc4)cc2)O3)cc1	none (no result: INS-1E rescue, T cruzi HTS)
C[C@@H]1CN([C@H](C)CO)C(=O)c2cccc(NC(=O)CCCCCC(=O)Nc3ccccc3N)c2O[C@H]1CN(C)CC1CC1	T cruzi HTS 59 (no result: A1 apoptosis 2)

Screens deposited in PubChem by Broad Institute.
